{"source": "ChEMBL document CHEMBL1165982", "about": "“Induction of G(2)/M phase arrest and apoptosis by oridonin in human laryngeal carcinoma cells” (J Nat Prod, 2010)", "key": {"HEp-2 [1]": {"tested_on": "HEp-2", "test": "Induction of apoptosis in human Hep2 cells assessed as increase in AIF level at 36 uM after 24 hrs by Western blot analysis in presence of CAT", "type": "functional, cell-based", "summary_of_the_method": "(§1)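 Treatment: 36 µM for 0, 6, 12 or 24 h, alone or with 2.5 mM N-acetylcysteine or 500 U/mL catalase. Lysis 60 min at 4 °C in Hepes pH 7.4/1% Triton X-100 with phosphatase and protease inhibitors, spin 13000g. Lysates run on 12% SDS-PAGE, blotted to nitrocellulose, probed with polyclonal antibodies, HRP/DAB detection. Representative of ≥3 experiments.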"}, "HEp-2 [2]": {"tested_on": "HEp-2", "test": "Cell cycle arrest in human Hep2 cells assessed as accumulation at G2/M phase at 36 uM after 12 hrs using propidium iodide staining by flow cytometry", "type": "functional", "summary_of_the_method": "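ATCC HEp-2 in RPMI-1640 with 10% FBS at 37 °C, 5% CO2, exposed to 36 µM for 0, 6, 12 or 24 h. 1 × 10^6 cells were fixed in 70% ethanol at 4 °C for at least 12 h, then stained on ice in the dark for 30 min with 50 µg/mL PI plus 1 mg/mL RNase A. Read by flow cytometry, ≥10 000 cells per sample. SubG1 counted as the apoptotic fraction. n = 3.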"}, "HEp-2 [3]": {"tested_on": "HEp-2", "test": "Induction of apoptosis in human Hep2 cells assessed as decrease in Bcl-2 at 36 uM after 24 hrs by Western blot analysis in presence of CAT", "type": "functional, cell-based", "summary_of_the_method": "as §1"}, "HEp-2 [4]": {"tested_on": "HEp-2", "test": "Induction of apoptosis in human Hep2 cells assessed as cleaved caspase 3 level at 36 uM after 24 hrs by Western blot analysis in presence of NAC", "type": "functional, cell-based", "summary_of_the_method": "as §1"}, "HEp-2 [5]": {"tested_on": "HEp-2", "test": "Induction of apoptosis in human Hep2 cells assessed as decrease in mitochondrial membrane potential using rhodamine 123 staining at 36 uM after 24 hrs by FACScan flow cytometry in presence of N-acetyl-cysteine ROS scavenger", "type": "functional", "set-up": "scale not given: the % may be the effect or the level left", "summary_of_the_method": "(§2)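 Membrane potential: HEp-2 exposed to 36 µM for 0–24 h, alone or with 2.5 mM N-acetylcysteine for 24 h. Cells collected into PBS with 1 µg/mL rhodamine-123, held 15 min at 37 °C, then read by flow cytometry for % rhodamine-123-bright cells. n = 3.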"}, "HEp-2 [6]": {"tested_on": "HEp-2", "test": "Induction of apoptosis in human Hep2 cells assessed as caspase activated DNase level at 36 uM after 24 hrs by Western blot analysis in presence of NAC", "type": "functional, cell-based", "summary_of_the_method": "as §1"}, "HEp-2 [7]": {"tested_on": "HEp-2", "test": "Induction of apoptosis in human Hep2 cells assessed as increase in phospho-cdc2 (Tyr15) level at 36 uM from 6 to 24 hrs by Western blot analysis in presence of NAC", "type": "functional, cell-based", "summary_of_the_method": "as §1"}, "HEp-2 [8]": {"tested_on": "HEp-2", "test": "Induction of apoptosis in human Hep2 cells assessed as decrease in cdc2 level at 36 uM after 24 hrs by Western blot analysis in presence of NAC", "type": "functional, cell-based", "summary_of_the_method": "as §1"}, "HEp-2 [9]": {"tested_on": "HEp-2", "test": "Induction of apoptosis in human Hep2 cells assessed as decrease in mitochondrial membrane potential using rhodamine 123 staining at 36 uM after 24 hrs by FACScan flow cytometry", "type": "functional", "set-up": "scale not given: the % may be the effect or the level left", "summary_of_the_method": "as §2"}, "HEp-2 [10]": {"tested_on": "HEp-2", "test": "Induction of apoptosis in human Hep2 cells assessed as increase in AIF level at 36 uM after 24 hrs by Western blot analysis in presence of NAC", "type": "functional, cell-based", "summary_of_the_method": "as §1"}, "HEp-2 [11]": {"tested_on": "HEp-2", "test": "Induction of apoptosis in human Hep2 cells at 36 uM after 24 hrs by MTT assay in presence of z-VAD-fmk pan-caspase inhibitor", "type": "functional, cell-based", "summary_of_the_method": "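HEp-2 cells in RPMI-1640 with 10% FBS at 37 °C, 5% CO2, seeded at 1.2 × 10^4 cells/well and grown 24 h. Pretreated 1 h with z-DEVD-fmk (5 µM, line 1) or z-VAD-fmk (10 µM, line 2), then exposed to 36 µM agent for 24 h, with DMSO below 0.05%. Cell inhibitory ratio read by MTT; n = 3, mean ± SD.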"}, "HEp-2 [12]": {"tested_on": "HEp-2", "test": "Induction of ROS generation in human Hep2 cells assessed as ratio of DCF-positive cells at 36 uM after 3 hrs relative to control", "type": "functional", "summary_of_the_method": "(§3)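 Cells exposed to 36 µM for 0, 3, 6, 12 or 24 h, then loaded with DCF-DA (10 mM as printed) for 15 min at 37 °C. Harvested, resuspended in PBS and read by flow cytometry (ex 480 nm, em 525 nm). Result given as % DCF-positive cells. n = 3.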"}, "HEp-2 [13]": {"tested_on": "HEp-2", "test": "Induction of ROS generation in human Hep2 cells assessed as ROS level at 36 uM after 24 hrs in presence of N-acetyl-cysteine ROS scavenger", "type": "functional", "summary_of_the_method": "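ROS read as % DCF-positive cells after 24 h co-incubation of 36 µM with 2.5 mM N-acetylcysteine. DCF-DA loading 15 min at 37 °C; flow cytometry at ex 480 / em 525 nm. n = 3.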"}, "HEp-2 [14]": {"tested_on": "HEp-2", "test": "Induction of apoptosis in human Hep2 cells assessed as apoptotic bodies using acridine orange staining at 36 uM after 24 hrs by microscopic analysis", "type": "functional, cell-based"}, "HEp-2 [15]": {"tested_on": "HEp-2", "test": "Induction of apoptosis in human Hep2 cells assessed as decrease in Bcl-2 at 36 uM after 12 hrs by Western blot analysis", "type": "functional, cell-based", "settings": "in the assay text read “after 24 hrs” for “after 12 hrs”", "summary_of_the_method": "as §1"}, "HEp-2 [16]": {"tested_on": "HEp-2", "test": "Induction of apoptosis in human Hep2 cells assessed as increase in p21/WAF1 level at 36 uM from 6 to 24 hrs by Western blot analysis", "type": "functional, cell-based", "summary_of_the_method": "as §1"}, "HEp-2 [17]": {"tested_on": "HEp-2", "test": "Induction of ROS generation in human Hep2 cells assessed as ratio of DCF-positive cells at 36 uM after 12 hrs relative to control", "type": "functional", "summary_of_the_method": "as §3"}, "HEp-2 [18]": {"tested_on": "HEp-2", "test": "Induction of apoptosis in human Hep2 cells assessed as accumulation in subG1 phase using PI staining at 36 uM after 24 hrs by flow cytometeric analysis in presence of N-acetyl-cysteine ROS scavenger", "type": "functional", "summary_of_the_method": "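HEp-2 cells were pretreated 1 h with 2.5 mM N-acetylcysteine, then co-incubated with 36 µM for 24 h. They were then fixed in 70% ethanol (≥12 h, 4 °C) and stained on ice in the dark for 30 min with 50 µg/mL PI and 1 mg/mL RNase A. G2/M and subG1 fractions were read by flow cytometry, ≥10 000 cells counted. n = 3.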"}, "HEp-2 [19]": {"tested_on": "HEp-2", "test": "Induction of apoptosis in human Hep2 cells assessed as decrease in Bcl-2 at 36 uM after 24 hrs by Western blot analysis in presence of NAC", "type": "functional, cell-based", "summary_of_the_method": "as §1"}, "HEp-2 [20]": {"tested_on": "HEp-2", "test": "Induction of apoptosis in human Hep2 cells assessed as increase in pro-apoptotic Bax protein at 36 uM after 24 hrs by Western blot analysis in presence of CAT", "type": "functional, cell-based", "summary_of_the_method": "as §1"}, "HEp-2 [21]": {"tested_on": "HEp-2", "test": "Induction of apoptosis in human Hep2 cells assessed as increase in cytochrome c at 36 uM after 12 hrs by Western blot analysis", "type": "functional, cell-based", "summary_of_the_method": "as §1"}, "HEp-2 [22]": {"tested_on": "HEp-2", "test": "Induction of apoptosis in human Hep2 cells at 36 uM after 24 hrs by MTT assay in presence of Ac-LEHD-cmk caspase 9 inhibitor", "type": "functional, cell-based", "summary_of_the_method": "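Pretreatment: HEp-2 (1.2 × 10^4/well, plated 24 h earlier) given caspase-9 inhibitor Ac-LEHD-cmk at 5, 10 or 20 µM for 1 h. Then 36 µM for 24 h. Inhibitory ratio by MTT, n = 3, mean ± SD.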"}, "HEp-2 [23]": {"tested_on": "HEp-2", "test": "Induction of apoptosis in human Hep2 cells assessed as morphological changes at 36 uM after 24 hrs by microscopy", "type": "functional, cell-based"}, "HEp-2 [24]": {"tested_on": "HEp-2", "test": "Induction of apoptosis in human Hep2 cells assessed as fragmented DNA using acridine orange staining at 36 uM after 24 hrs by microscopic analysis", "type": "functional, cell-based"}, "HEp-2 [25]": {"tested_on": "HEp-2", "test": "Induction of apoptosis in human Hep2 cells assessed as increase in p21/WAF1 level at 36 uM from 6 to 24 hrs by Western blot analysis in presence of NAC", "type": "functional, cell-based", "summary_of_the_method": "as §1"}, "HEp-2 [26]": {"tested_on": "HEp-2", "test": "Induction of apoptosis in human Hep2 cells assessed as increase in AIF level at 36 uM after 6 hrs by Western blot analysis", "type": "functional, cell-based", "summary_of_the_method": "as §1"}}, "note": "Active and inactive are the calls of the source. The calls are words filed in the database; no cut-off is given here.", "data": [{"smiles": "C=C1C(=O)[C@]23[C@H](O)[C@H]1CC[C@H]2[C@@]12CO[C@]3(O)[C@@H](O)[C@@H]1C(C)(C)CC[C@@H]2O", "note": "[ORIDONIN]", "values": [{"measurement": "Activity", "setting": "HEp-2 [1]", "result": "inactive"}, {"measurement": "Activity", "setting": "HEp-2 [2]", "result": 40.57, "unit": "%"}, {"measurement": "Activity", "setting": "HEp-2 [3]", "result": "inactive"}, {"measurement": "Activity", "setting": "HEp-2 [4]", "result": "inactive"}, {"measurement": "Activity", "setting": "HEp-2 [5]", "result": 89.31, "unit": "%"}, {"measurement": "Activity", "setting": "HEp-2 [6]", "result": "inactive"}, {"measurement": "Activity", "setting": "HEp-2 [7]", "result": "inactive"}, {"measurement": "Activity", "setting": "HEp-2 [8]", "result": "inactive"}, {"measurement": "Activity", "setting": "HEp-2 [9]", "result": 58.6, "unit": "%"}, {"measurement": "Activity", "setting": "HEp-2 [10]", "result": "inactive"}, {"measurement": "Activity", "setting": "HEp-2 [11]", "result": "inactive"}, {"measurement": "Activity", "setting": "HEp-2 [12]", "result": 16.65, "unit": "%"}, {"measurement": "Activity", "setting": "HEp-2 [13]", "result": 4.41, "unit": "%"}, {"measurement": "Activity", "setting": "HEp-2 [14]", "result": "Active"}, {"measurement": "Activity", "setting": "HEp-2 [15]", "result": "Active"}, {"measurement": "Activity", "setting": "HEp-2 [16]", "result": "Active"}, {"measurement": "Activity", "setting": "HEp-2 [17]", "result": 24.21, "unit": "%"}, {"measurement": "Activity", "setting": "HEp-2 [18]", "result": 3.39, "unit": "%"}, {"measurement": "Activity", "setting": "HEp-2 [19]", "result": "inactive"}, {"measurement": "Activity", "setting": "HEp-2 [20]", "result": "inactive"}, {"measurement": "Activity", "setting": "HEp-2 [21]", "result": "Active"}, {"measurement": "Activity", "setting": "HEp-2 [22]", "result": "Active"}, {"measurement": "Activity", "setting": "HEp-2 [23]", "result": "Active"}, {"measurement": "Activity", "setting": "HEp-2 [24]", "result": "Active"}, {"measurement": "Activity", "setting": "HEp-2 [25]", "result": "inactive"}, {"measurement": "Activity", "setting": "HEp-2 [26]", "result": "Active"}]}]}
